Results taken from ChEMBL document CHEMBL3352210, “Aurones as histone deacetylase inhibitors: identification of key features” (Bioorg Med Chem Lett, 2014).
Active and inactive are the calls of the source. The calls are words filed in the database; no cut-off is given here.

Experiments:
[1] = molecular target: T1, Histone deacetylase (Homo sapiens) (UniProt Q13547+O15379+Q9UBN7+Q92769+Q9UQL6+Q8WUI4+Q9BY41+Q96DB2+P56524+Q9UKV0+Q969S8); assay: Inhibition of HDAC in human HeLa cell extract at 100 uM after 15 mins by fluorescence assay; type: protein assay
[2] = Cytotoxicity against human MCF7 cells assessed as cell viability at 15 uM after 72 hrs by Celltitre-glo assay; type: cell-based; settings: read-out: Activity
[3] = Cytotoxicity against human HepG2 cells assessed as cell viability at 15 uM after 72 hrs by Celltitre-glo assay; type: cell-based; settings: read-out: Activity
[4] = molecular target: T2, NAD-dependent protein deacetylase sirtuin-2 (Homo sapiens) (UniProt Q8IXJ6); assay: Modulation of sirtuin 2 (unknown origin) by thermal shift assay
T2 sequence (whole entry): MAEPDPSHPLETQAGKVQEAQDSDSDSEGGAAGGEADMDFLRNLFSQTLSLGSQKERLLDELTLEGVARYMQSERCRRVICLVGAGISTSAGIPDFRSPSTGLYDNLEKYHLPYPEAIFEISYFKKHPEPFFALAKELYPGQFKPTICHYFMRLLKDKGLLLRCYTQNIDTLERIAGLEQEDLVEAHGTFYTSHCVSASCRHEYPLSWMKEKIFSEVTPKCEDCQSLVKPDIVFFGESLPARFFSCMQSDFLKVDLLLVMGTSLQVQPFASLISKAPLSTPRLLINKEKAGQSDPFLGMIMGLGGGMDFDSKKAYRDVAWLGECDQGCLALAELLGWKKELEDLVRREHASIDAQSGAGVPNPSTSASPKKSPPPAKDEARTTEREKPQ
How it was run: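 Sirtuin 2 modulation tested by thermal shift assay.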

[5] = molecular target: T3, Retinoic acid receptor beta (Homo sapiens) (UniProt P10826); assay: Inhibition of RAR-beta (unknown origin) assessed as change in DNA methylation
T3 sequence (whole entry): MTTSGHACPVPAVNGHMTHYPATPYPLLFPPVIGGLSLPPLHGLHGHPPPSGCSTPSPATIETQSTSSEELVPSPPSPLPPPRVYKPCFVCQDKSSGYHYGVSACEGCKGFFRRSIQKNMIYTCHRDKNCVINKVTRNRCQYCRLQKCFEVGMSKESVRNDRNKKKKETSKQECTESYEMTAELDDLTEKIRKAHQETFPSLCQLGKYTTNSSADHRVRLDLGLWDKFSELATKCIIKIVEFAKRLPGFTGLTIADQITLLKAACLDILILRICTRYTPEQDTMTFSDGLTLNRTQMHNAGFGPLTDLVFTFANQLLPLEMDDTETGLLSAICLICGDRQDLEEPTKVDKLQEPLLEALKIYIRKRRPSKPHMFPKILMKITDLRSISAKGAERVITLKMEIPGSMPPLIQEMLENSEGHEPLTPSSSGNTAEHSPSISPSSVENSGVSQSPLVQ
How it was run: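 DNA methylation changes assessed by specific PCR for RARb.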

Histone deacetylase = assay: Inhibition of HDAC in human HeLa cell extract after 15 mins by fluorescence assay; type: protein assay
Histone deacetylase 1 = Histone deacetylase 1 (Homo sapiens, UniProt Q13547); assay: Inhibition of HDAC1 (unknown origin) after 15 mins by fluorescence assay
Histone deacetylase 2 = Histone deacetylase 2 (Homo sapiens, UniProt Q92769); assay: Inhibition of HDAC2 (unknown origin) after 15 mins by fluorescence assay
[6] = molecular target: T4, Protein deacetylase HDAC6 (Homo sapiens, UniProt Q9UBN7); assay: Inhibition of HDAC6 (unknown origin) after 15 mins by fluorescence assay
T4 sequence (Q9UBN7 whole entry): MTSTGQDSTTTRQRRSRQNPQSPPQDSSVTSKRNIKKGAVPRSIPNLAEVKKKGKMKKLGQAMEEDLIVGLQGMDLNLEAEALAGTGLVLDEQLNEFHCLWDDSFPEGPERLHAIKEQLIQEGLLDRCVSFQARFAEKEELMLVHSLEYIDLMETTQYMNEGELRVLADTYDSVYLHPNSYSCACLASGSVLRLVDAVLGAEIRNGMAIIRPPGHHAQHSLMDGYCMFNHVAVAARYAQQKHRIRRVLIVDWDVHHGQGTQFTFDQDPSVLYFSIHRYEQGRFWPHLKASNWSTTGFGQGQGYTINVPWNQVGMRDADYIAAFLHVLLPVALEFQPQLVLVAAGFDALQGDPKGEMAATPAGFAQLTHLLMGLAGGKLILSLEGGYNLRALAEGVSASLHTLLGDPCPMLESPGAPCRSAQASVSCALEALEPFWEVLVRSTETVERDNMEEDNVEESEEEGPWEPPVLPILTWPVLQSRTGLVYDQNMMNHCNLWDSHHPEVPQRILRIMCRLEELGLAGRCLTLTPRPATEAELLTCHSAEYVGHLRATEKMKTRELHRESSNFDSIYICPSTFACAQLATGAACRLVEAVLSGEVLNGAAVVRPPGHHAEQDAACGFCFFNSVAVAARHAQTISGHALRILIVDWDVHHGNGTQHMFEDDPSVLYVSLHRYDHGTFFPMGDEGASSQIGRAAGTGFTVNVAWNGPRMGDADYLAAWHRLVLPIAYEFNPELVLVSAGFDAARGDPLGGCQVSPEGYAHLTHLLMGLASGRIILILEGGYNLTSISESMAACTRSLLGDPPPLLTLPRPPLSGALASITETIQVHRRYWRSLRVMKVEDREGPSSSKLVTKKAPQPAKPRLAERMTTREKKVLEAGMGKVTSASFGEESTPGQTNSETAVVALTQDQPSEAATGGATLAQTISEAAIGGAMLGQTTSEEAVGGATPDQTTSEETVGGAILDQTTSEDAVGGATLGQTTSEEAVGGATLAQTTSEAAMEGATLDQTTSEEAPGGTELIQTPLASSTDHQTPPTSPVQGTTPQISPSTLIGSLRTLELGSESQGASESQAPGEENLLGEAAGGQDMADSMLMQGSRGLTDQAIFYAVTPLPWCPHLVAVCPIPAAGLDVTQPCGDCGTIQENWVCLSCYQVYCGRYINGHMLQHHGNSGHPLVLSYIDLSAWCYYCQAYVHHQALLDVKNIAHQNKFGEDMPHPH

[7] = molecular target: T1, Histone deacetylase (Homo sapiens); assay: Inhibition of HDAC in human MeT-5A cells assessed as hisone H3 acetylation after 16 hrs by BRET assay; type: cell-based
How it was run: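 MeT-5A cells transfected with phRluc-C1-BrD and pEYFP-C1 histone H3, then exposed 16 h to increasing doses; BRET signal read as measure of histone H3 acetylation (rise in signal = more acetylation). SAHA used as positive control. Means ± SEM of three independent experiments.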

[8] = Cytotoxicity against human MeT-5A cells after 16 hrs by luciferase reporter gene assay; type: cell-based

Histone deacetylase 1, sequence (Q13547 whole entry): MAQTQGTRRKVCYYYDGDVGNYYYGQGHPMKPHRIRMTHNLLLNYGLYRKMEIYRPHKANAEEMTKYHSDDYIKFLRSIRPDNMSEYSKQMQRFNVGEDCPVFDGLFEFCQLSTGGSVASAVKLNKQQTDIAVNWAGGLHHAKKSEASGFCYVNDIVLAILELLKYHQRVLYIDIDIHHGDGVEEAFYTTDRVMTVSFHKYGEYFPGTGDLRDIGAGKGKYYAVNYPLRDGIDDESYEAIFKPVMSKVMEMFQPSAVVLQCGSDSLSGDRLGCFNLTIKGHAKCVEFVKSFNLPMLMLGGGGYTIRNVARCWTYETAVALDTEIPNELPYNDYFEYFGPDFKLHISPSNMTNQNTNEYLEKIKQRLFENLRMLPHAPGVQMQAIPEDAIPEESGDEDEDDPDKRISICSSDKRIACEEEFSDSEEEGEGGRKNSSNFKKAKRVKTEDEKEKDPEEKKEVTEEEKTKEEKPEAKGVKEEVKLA
Histone deacetylase 2, sequence (Q92769 whole entry): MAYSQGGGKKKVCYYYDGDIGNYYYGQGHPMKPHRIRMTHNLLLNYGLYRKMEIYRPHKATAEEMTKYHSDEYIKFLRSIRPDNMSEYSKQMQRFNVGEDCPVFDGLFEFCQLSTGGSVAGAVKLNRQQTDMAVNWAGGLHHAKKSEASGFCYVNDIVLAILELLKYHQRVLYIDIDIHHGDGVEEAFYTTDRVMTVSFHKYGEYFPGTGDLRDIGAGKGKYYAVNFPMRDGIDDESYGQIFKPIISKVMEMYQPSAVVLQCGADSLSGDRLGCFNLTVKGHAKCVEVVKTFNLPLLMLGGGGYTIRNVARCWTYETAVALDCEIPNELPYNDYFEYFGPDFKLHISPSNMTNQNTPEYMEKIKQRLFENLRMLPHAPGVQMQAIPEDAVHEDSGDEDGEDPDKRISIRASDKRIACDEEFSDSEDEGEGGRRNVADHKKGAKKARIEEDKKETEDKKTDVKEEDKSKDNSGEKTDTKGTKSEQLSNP

Row | Compound | inhibition [1] [%] | viability at 72 h, 15 µM [2] [%] | viability at 72 h, 15 µM [3] [%] | inhibition [4] | inhibition [5] | IC50 (Histone deacetylase) [µM] | IC50 (Histone deacetylase 1) [µM] | IC50 (Histone deacetylase 2) [µM] | IC50 [6] [µM] | inhibition [7] | Activity [8]
1 | COc1cccc(/C=C2\Oc3ccc(Cl)cc3C2=O)c1OC | 6 | 115 | 99 | inactive | inactive |  |  |  |  |  | 
2 | O=C1/C(=C/c2ccc(O)cc2)Oc2ccccc21 | 100 | 79 | 100 | inactive | inactive | 12.6 | 129 | 100 | 136 | Dose-dependent effect | Dose-dependent effect
3 | COc1ccccc1/C=C1\Oc2ccccc2C1=O [(Z)-2'-METHOXYAURONE] | 7 | 88 | 103 | inactive | inactive |  |  |  |  |  | 
4 | COc1cccc(/C=C2\Oc3ccccc3C2=O)c1 [3'-METHOXY-AURONE] | 1 | 89 | 101 | inactive | inactive |  |  |  |  |  | 
5 | COc1cccc(/C=C2\Oc3ccccc3C2=O)c1OC | 12 | 94 | 104 | inactive | inactive |  |  |  |  |  | 
6 | COc1ccc(/C=C2\Oc3cc(OC)cc(OC)c3C2=O)cc1 [4,4',6-TRIMETHOXY-AURONE] | 20 | 10 | 119 | inactive | inactive |  |  |  |  |  | 
7 | COc1cc(OC)c2c(c1)O/C(=C\c1ccccc1Cl)C2=O | 46 | 72 | 80 | inactive | inactive |  |  |  |  |  | 
8 | COc1ccc(/C=C2\Oc3ccccc3C2=O)cc1 [4'-METHOXY-AURONE] | 23 | 88 | 65 | inactive | inactive |  |  |  |  |  | 
9 | O=C1/C(=C/c2ccc(O)c(O)c2)Oc2cc(O)cc(O)c21 [AUREUSIDIN] | 100 | 102 | 116 | inactive | inactive | 18.5 | 38 | 38.9 | 48.5 | Dose-dependent effect | Dose-dependent effect
10 | O=C1/C(=C/c2ccc(Cl)cc2)Oc2ccccc21 | 13 | 85 | 110 | inactive | inactive |  |  |  |  |  | 
11 | O=C1/C(=C/c2ccc(O)c(O)c2)Oc2ccccc21 | 100 | 95 | 114 | inactive | inactive | 8.2 | 11.4 | 5.1 | 26.9 | Dose-dependent effect | Dose-dependent effect
